Screens as filed in PubChem.
UBC13 inh: human UBC13 polyubiquitination inhibition; inhibition, % at 20 µM; UBC13 polyubiquitin chain formation, TR-FRET; AID 485273; 330,000 tested, 0.47% active; in the data active means inhibition above about 45%, passing the limit was not always enough
Target sequence (P61088 whole entry, looked up): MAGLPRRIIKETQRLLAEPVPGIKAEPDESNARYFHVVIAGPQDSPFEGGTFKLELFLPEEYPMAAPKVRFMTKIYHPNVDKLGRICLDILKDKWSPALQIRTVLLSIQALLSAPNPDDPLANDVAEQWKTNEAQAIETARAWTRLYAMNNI
ANO1 activ: activates or potentiates the mouse TMEM16A chloride channel; 340,000 tested, 0.3% active; B-score at 10 µM; AID 623877; HEK293 TMEM16A/YFP-H148Q/I152L, iodide quench fluorescence; stronger effect = lower value;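 active means fluorescence-ratio B-score plate-corrected deviation score at least 3 library SD below zero, with starting fluorescence score within 5 deviations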;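 further: channel opened by trigger with iodide after compound preincubation; score built on the fluorescence ratio of max minus min over baseline; more negative score means more quench and so TMEM16A activation or potentiation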
Apaf-1 inh: inhibitors of human Apaf-1 apoptosome; O14727; reconstituted apoptosome caspase-3 activity, DEVD-Rh110 fluorescence; inhibition, % at 20 µM; 330,000 tested, 0.71% active; active means inhibition of at least 40% at 20 µM;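 further: plate controls were DMSO wells for no effect and DEVD-CHO caspase inhibitor wells for full effect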
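Assay system – apoptosome proteins · Medium – Hepes buffer, pH 7.5 · Also added – cytochrome c with DEVD-Rh110 · Timing – 30 min compound preincubation, 50 min activation, room temperature · Detection – Rh110 fluorescence, excitation 480 nm, emission 540 nm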
FID counter: fluorescent intercalator displacement, NS3 helicase counter-screen; DNA fluorescent intercalator displacement, fluorescence; inhibition, % at 7.9 µM; 290,000 tested, 0.17% active; AID 1845; in the data active means inhibition above about 37%;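 further: 0% = vehicle and 100% = reference compound; higher means more ethidium bromide displaced from hairpin DNA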
TMEM16A inh: blocks the mouse calcium-activated chloride channel TMEM16A | Q8BHY3 | HEK293 TMEM16A/YFP iodide influx fluorescence, ionomycin | normalized B-score (activity score, 25-100; higher = stronger inhibition) at 10 µM | 310,000 tested, 1.2% active | AID 588511;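 active means ratio plate-corrected score three or more library SD toward inhibition, starting fluorescence score within five deviations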;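 further: score derived from kinetic fluorescence span divided by baseline fluorescence per well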
Apaf-1 inh conf: Apaf-1 inhibition, single-dose confirmed. AID 504614. inhibition, % at 20 µM. shares compounds with Apaf-1 inh. reconstituted apoptosome, caspase-3 DEVD-Rh110 fluorescence. 1,800 tested, 25% active;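 active means mean inhibition of at least 40% at 20 µM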;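 further: plate controls were DMSO wells for no effect and DEVD-CHO caspase inhibitor control wells for full effect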
Rh110 interf inh: interferes with Rh110 fluorescence, flagging false Apaf-1 inhibitors. shares compounds with Apaf-1 inh. Rh110 fluorescence interference, quenched caspase reaction. activation (fluorescence interference), % at 20 µM. 1,800 tested, under 10 active;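 active means signal rise of 40% or more at 20 µM, treated as a fluorescence artifact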
Apaf1 inh interf: Apaf-1 inhibitor counter-screen fluorescence artifact; shares compounds with Apaf-1 inh; fluorescence interference counterscreen, Apaf-1 assay format; IC50, µM; 460 tested, under 10 active; AID 588538; call rule not given here
* = called active by the depositor; i = inactive; / = no result given. Only some compounds are listed: those with a hit (about 2.4% of all), similar ones and a draw of the others.

SMILES | UBC13 inh | ANO1 activ | Apaf-1 inh | FID counter | TMEM16A inh | Apaf-1 inh conf | Rh110 interf inh | others
O=C(c1ccc2nc(-c3ccco3)c(-c3ccco3)nc2c1)N1CCN(c2ncccn2)CC1 | -28 | i | 57* | -29 | i | 22 | 0
O=[N+]([O-])c1ccc(S(=O)(=O)NCCc2ccncc2)cc1 | -6 | i | -3 | 3 | i | / | /
CC1CCCCN1C(=S)Nc1ccc2nc3n(c(=O)c2c1)CCCCC3 (stereo not drawn) | -9 | i | 3 | -3 | i | / | /
CCOc1ccc(CN2CCNC(=O)C2CC(=O)NCc2csc(C(C)C)n2)cc1 (stereo not drawn) | -2 | i | 20 | -19 | / | / | /
O=C(N/N=C/c1cccc(OC(=O)c2cccc(Br)c2)c1)c1ccncc1 | -4 | i | 18 | -31 | i | / | /
O=C(Nc1ccccc1)c1ccccc1OS(=O)(=O)c1ccccc1 | 7 | i | 6 | -7 | i | / | /
COC(=O)c1ccccc1-c1ccc(C(c2c(C)[nH][nH]c2=O)c2c(C)[nH][nH]c2=O)o1 | -44 | i | 79* | -12 | i | 30 | 6
Cc1ccc(C)c(S(=O)(=O)N2CCNCC2)c1 | -2 | i | -13 | -4 | i | / | /
CC(=O)N/C(=C\c1ccccc1)C(=O)OCC(=O)NC(=O)c1ccccc1 | -4 | i | 1 | / | i | / | /
c1cc2cn[nH]c2cc1NC1CCCCCC1 | -12 | i | 53* | 6 | i | 68* | 7 | Apaf1 inh interf=>100
Cn1c(Cc2ccccc2)n[nH]c1=S | 9 | i | 42* | -1 | i | 2 | 2
Cc1c(Cl)cnc(NC(=O)COC(=O)c2ccc([N+](=O)[O-])s2)c1Cl | -20 | i | 40* | 2 | i | 33 | 0
O=C(c1cc(COc2ccc3ncccc3c2)on1)N1CCC(O)CC1 | 4 | i | 4 | -7 | i | / | /
c1ccc(CC2CCN(c3nc4ccccc4n4nnnc34)CC2)cc1 | 13 | i | 58* | 0 | i | 17 | 11
COc1ccc(S(=O)(=O)/N=C2\C=C(Nc3ccc(O)cc3)C(=O)c3ccccc32)cc1 | -262 | i | 96* | 1 | i | 98* | 5 | Apaf1 inh interf=>100
Cc1ccccc1N(C(=O)c1snc(C(N)=O)c1N)C(C(=O)NC1CCCC1)c1ccco1 (stereo not drawn) | 28 | i | 15 | -39 | / | / | /
Cn1c(=O)c2c(nc(C(O)c3ccccc3)n2C)n(C)c1=O (stereo not drawn) | / | i | / | / | / | / | /
CC(=O)C1=C(O)C(=O)N(CCc2c[nH]c3ccccc23)C1c1ccco1 (stereo not drawn) | -37 | i | 43* | -8 | i | -1 | 5
COCC(C)n1c(C)cc(C(=O)COC(=O)c2n[nH]c3ccccc23)c1C (stereo not drawn) | 2 | i | 14 | -25 | i | / | /
COCCCn1c(=O)c2sccc2n(Cc2ccccc2C)c1=O | -6 | i | 60* | -24 | i | 8 | 4
Oc1ccccc1CNc1cccc2cccnc12 | -121 | i | 95* | 1 | i | 12 | 6
CN1C(C(=O)NCC2CC2)CC2Cn3c(nc4cc5ccccc5cc43)C21 (stereo not drawn) | 4 | i | 41* | / | i | 10 | -2
Cc1cc2cc(C(c3nnnn3Cc3ccco3)N3CCc4ccccc4C3)c(=O)[nH]c2cc1C (stereo not drawn) | -7 | i | 41* | -16 | i | 24 | 10
C=C(C)C1CC=C(C)/C(=N/NC(=O)CCC(=O)Nc2ccccc2Cl)C1 (stereo not drawn) | -1 | i | 18 | -37 | i | / | /
COC1=C(Nc2ccc(C)cc2)C(=O)c2ccccc2C1=O | -135 | i | 61* | 5 | i | 11 | 0
C1CN=C(NC23CC4CC(CC(C4)C2)C3)C1 | 5 | i | -10 | 2 | i | / | /
